Laboratory results from ChEMBL document CHEMBL3400042, “Mitotic arrest of breast cancer MDA-MB-231 cells by a halogenated thieno[3,2-d]pyrimidine” (Bioorg Med Chem Lett, 2015).
Activity calls are given as the source filed them. The calls are words filed in the database; no cut-off is given here.

Legend:
[1] = test system: MDA-MB-231; experiment: Induction of cell cycle arrest in human MDA-MB-231 cells assessed as accumulation at G1 phase at 8 uM after 48 hrs by propidium iodide staining based flow cytometry; format: functional
How it was run: (§1)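 After 48 h of compound exposure, MDA-MB-231 cells were fixed, stained with propidium iodide and analysed by flow cytometry, with at least 3000 cells per population. Phase fractions (<G1, G1, S, G2/M, >G2) were compared with DMSO vehicle controls. Values are mean ± SD of 4 independent cell samples.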

[2] = test system: MDA-MB-231; experiment: Induction of cell cycle arrest in human MDA-MB-231 cells assessed as accumulation at S phase at 8 uM after 48 hrs by propidium iodide staining based flow cytometry; format: functional; how it was run: as §1
[3] = test system: MDA-MB-231; experiment: Induction of cell cycle arrest in human MDA-MB-231 cells assessed as >G2 DNA content at 8 uM after 48 hrs by propidium iodide staining based flow cytometry; format: functional; how it was run: as §1
[4] = test system: MDA-MB-231; experiment: Induction of cell cycle arrest in human MDA-MB-231 cells assessed as < G1 DNA content at 8 uM after 48 hrs by propidium iodide staining based flow cytometry; format: functional; how it was run: as §1
[5] = test system: MDA-MB-231; experiment: Induction of cell cycle arrest in human MDA-MB-231 cells assessed as accumulation at G2/M phase at 8 uM after 48 hrs by propidium iodide staining based flow cytometry; format: functional; how it was run: as §1
[6] = test system: MDA-MB-231; experiment: Cytotoxicity against human MDA-MB-231 cells after 48 hrs by MTT assay; format: functional, cell-based; settings: MDA-MB-231, 48 h
How it was run: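 MDA-MB-231 cells exposed to a range of compound concentrations for 48 h, then viability read by MTT. IC50 (50% cell death) obtained by non-linear regression to a sigmoidal dose-response function; mean ± SD of three independent experiments.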

[7] = test system: MDA-MB-231; experiment: Induction of cell cycle arrest in human MDA-MB-231 cells assessed as reduction in accumulation at G1 phase at 15 uM after 48 hrs by propidium iodide staining based flow cytometry; format: functional; how it was run: as §1
[8] = test system: MDA-MB-231; experiment: Induction of cell cycle arrest in human MDA-MB-231 cells assessed as < G1 DNA content at 15 uM after 48 hrs by propidium iodide staining based flow cytometry; format: functional; how it was run: as §1
[9] = test system: MDA-MB-231; experiment: Induction of cell cycle arrest in human MDA-MB-231 cells assessed as >G2 DNA content at 15 uM after 48 hrs by propidium iodide staining based flow cytometry; format: functional; how it was run: as §1
[10] = test system: MDA-MB-231; experiment: Induction of cell cycle arrest in human MDA-MB-231 cells assessed as accumulation at G2/M phase at 15 uM after 48 hrs by propidium iodide staining based flow cytometry; format: functional; how it was run: as §1
[11] = test system: MDA-MB-231; experiment: Induction of cell cycle arrest in human MDA-MB-231 cells assessed as reduction in accumulation at S phase at 15 uM after 48 hrs by propidium iodide staining based flow cytometry; format: functional; how it was run: as §1

Structure (SMILES) | Activity [1] | Activity [2] | Activity [3] | Activity [4] | Activity [5] | IC50 [6] [µM] | Activity [7] | Activity [8] | Activity [9] | Activity [10] [%] | Activity [11]
Clc1nc(Cl)c2scc(Br)c2n1 | inactive | inactive | inactive | inactive | inactive | 5.9 |  |  |  |  | 
Clc1nc(Cl)c2sccc2n1 |  |  |  |  |  | 9 | Active | inactive | inactive | >70 | Active
